# The list is a sample of the results.
# Apaf1 activ: activators of human Apaf-1 apoptosome. O14727. Apaf-1 apoptosome caspase-3 activation, DEVD-Rh110 fluorescence; stronger effect = lower value. activity change, negative = activation, % at 20 µM. 0.31% of 330,000 active;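 active means activity change at or below -40% at 20 µM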
# Target sequence (O14727 whole entry, looked up): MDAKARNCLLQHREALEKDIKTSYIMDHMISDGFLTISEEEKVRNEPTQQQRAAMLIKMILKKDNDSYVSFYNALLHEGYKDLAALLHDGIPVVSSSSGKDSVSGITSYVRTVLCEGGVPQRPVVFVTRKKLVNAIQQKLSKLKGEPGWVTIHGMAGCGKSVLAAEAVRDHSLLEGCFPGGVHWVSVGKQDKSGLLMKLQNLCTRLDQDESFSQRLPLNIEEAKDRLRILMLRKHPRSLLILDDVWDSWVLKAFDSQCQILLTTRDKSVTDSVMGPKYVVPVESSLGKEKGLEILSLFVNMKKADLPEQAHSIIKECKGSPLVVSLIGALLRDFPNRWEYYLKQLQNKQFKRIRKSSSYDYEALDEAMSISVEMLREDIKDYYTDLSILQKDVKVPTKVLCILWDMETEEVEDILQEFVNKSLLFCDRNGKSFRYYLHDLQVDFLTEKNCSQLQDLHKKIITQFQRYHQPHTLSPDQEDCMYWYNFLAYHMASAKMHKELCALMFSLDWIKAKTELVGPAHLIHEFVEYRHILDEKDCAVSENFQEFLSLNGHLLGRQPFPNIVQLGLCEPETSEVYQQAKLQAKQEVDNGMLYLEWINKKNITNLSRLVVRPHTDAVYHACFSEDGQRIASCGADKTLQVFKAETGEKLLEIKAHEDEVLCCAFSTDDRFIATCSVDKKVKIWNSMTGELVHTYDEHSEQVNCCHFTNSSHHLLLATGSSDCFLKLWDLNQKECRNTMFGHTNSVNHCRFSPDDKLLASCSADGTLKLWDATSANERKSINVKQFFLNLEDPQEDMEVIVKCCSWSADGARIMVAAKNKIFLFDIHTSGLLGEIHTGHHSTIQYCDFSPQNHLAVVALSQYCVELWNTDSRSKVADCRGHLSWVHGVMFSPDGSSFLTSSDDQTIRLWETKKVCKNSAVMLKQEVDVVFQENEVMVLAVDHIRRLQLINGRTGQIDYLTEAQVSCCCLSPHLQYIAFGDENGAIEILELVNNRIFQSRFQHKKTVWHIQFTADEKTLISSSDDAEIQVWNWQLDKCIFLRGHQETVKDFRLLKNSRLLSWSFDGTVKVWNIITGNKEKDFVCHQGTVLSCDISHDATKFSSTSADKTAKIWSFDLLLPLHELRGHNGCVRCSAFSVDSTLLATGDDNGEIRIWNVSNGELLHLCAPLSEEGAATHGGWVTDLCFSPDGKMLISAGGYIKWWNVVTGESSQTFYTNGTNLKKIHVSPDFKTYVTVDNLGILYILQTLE
#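 Assay system – biochemical Apaf-1 apoptosome reconstitution · Medium – 20 mM HEPES buffer, pH 7.5, containing CHAPS and BSA · Incubation – 30 min preincubation, 50 min reaction, room temperature · Measured by – Caspase-3-released Rh110 fluorescence, 540 nm emission, 480 nm excitation · Read-out – Caspase-3 cleavage activity downstream of Apaf-1 activation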
# Rh110 act interf: interferes with Rh110 fluorescence, flagging false Apaf-1 activators; shares compounds with Apaf1 activ; Rh110 fluorescence interference, quenched caspase reaction, Ex480/Em540; fluorescence interference (activity change), % at 20 µM, hits read low; 980 tested, under 10 active; AID 504616;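 active means mean activity change at or below -40% when tested at 20 µM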
# Apaf-1 act conf2: confirmation of human Apaf-1 activators. shares compounds with Apaf1 activ. reconstituted apoptosome caspase-3 activity, DEVD-Rh110 fluorescence; stronger effect = lower value. activity change, negative = activation, % at 20 µM. 5% of 980 active;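 active means mean activity change at or below -40%, meaning activation of 40% or more, at 20 µM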
# An asterisk follows results filed as active; / = no result given; + = active, no number.
SMILES,Apaf1 activ,Rh110 act interf,Apaf-1 act conf2
O=C(N/C(=C\c1ccccc1Cl)C(=O)N1CCOCC1)c1ccc([N+](=O)[O-])cc1,-309*,9,9
C#CCOCCOCCOCCNc1nc(N2CCN(C(=O)[C@H](CCCCN)n3cc(CN)nn3)CC2)nc(N2CCN(C(=O)[C@H](CCCCN)n3cc([C@@H](N)[C@H](C)CC)nn3)CC2)n1,40,/,/
CCN(Cc1ccccc1)C(=O)c1cccc(S(=O)(=O)N2CCN(c3ccc(F)cc3)CC2)c1,42,/,/
Cc1ccc(NS(=O)(=O)c2ccc(NC(=O)C3CCCO3)cc2)cc1 (stereo unspecified),-52*,6,12
CCc1nc(N2CCN(C(C)=O)CC2)c2c3c(sc2n1)CC(C(C)(C)C)CC3 (stereo unspecified),42,/,/
COC(=O)c1ccc(COC(=O)CCS(=O)(=O)c2ccc(C)cc2)cc1,-53*,7,14
COc1ccccc1C(=O)NC(CCSC)C(=O)N1CCC(Cc2ccccc2)CC1 (stereo unspecified),44,/,/
COc1ccc(/C=C2/C(=O)N(c3ccccc3)N=C2C)cc1,96,/,/
Cc1ccc(SCC(=O)Nc2nccs2)cc1,-524*,-5,9
Cc1ccc(NC2=C(N3CCCCC3)C(=O)c3ccccc3C2=O)cc1,81,/,/
O=C(NCC(c1ccco1)N1CCN(c2ccc(F)cc2)CC1)c1ccc2c(c1)OCO2 (stereo unspecified),-155*,-2,16
Cc1cccc(NC(=O)CCNS(=O)(=O)c2cccc3nonc23)c1,-68*,-4,8
COc1ccccc1NC(=S)Nc1cccc2cnccc12,97,/,/
COc1ccc(CCNC(=O)c2ccc3nc(-c4ccco4)c(-c4ccco4)nc3c2)cc1OC,56,/,/
C=CCn1c(SCC(=O)N(CC)C2CCS(=O)(=O)C2)nnc1-c1ccccc1 (stereo unspecified),61,/,/
CN(Cc1c(F)cccc1Cl)C(=O)c1ccc(COc2ccccc2)cc1,53,/,/
CCOc1ccc2nc(NC3=NC(c4ccc(OC)cc4)CC(=O)N3)nc(C)c2c1 (stereo unspecified),79,/,/
COc1ccc(S(=O)(=O)NNC(=O)c2cc3c4ccccc4n(C)c3s2)cc1,-407*,-3,14
CCCCCCCCCCCCCCCC[N+](C)(C)CCN(Cc1ccc(OC)cc1)c1ncccn1,98,/,/
O=C(CCc1ccccc1)N[C@@H]1c2ccccc2CC[C@H]1OCc1ccccc1,-41*,2,6
COc1cc(/C=C2/C(=O)N(c3ccc(Br)cc3)N=C2C)cc(OC)c1OC,94,/,/
CC1CN(CCC(=O)Nc2ccc3c(c2)CCC3)CC(C)O1 (stereo unspecified),-85*,10,16
O=C(O)c1cc(O)c2c(c1)[C@@H]([C@H]1c3cc(C(=O)O)cc(O)c3C(=O)c3c(O[C@@H]4O[C@H](CO)[C@@H](O)[C@H](O)[C@H]4O)cccc31)c1cccc(OC3O[C@H](CO)[C@@H](O)[C@H](O)[C@H]3O)c1C2=O (stereo partly specified),95,/,/
CCn1cc(C(=O)NCCCOC)c(=O)c2cc(S(=O)(=O)N(C)C)ccc21,-303*,-5,8
CN(C)S(=O)(=O)N1CCCN(S(=O)(=O)N(C)C)CC1,-313*,0,14
SMILES,Apaf1 activ,Rh110 act interf,Apaf-1 act conf2
Cc1cccc(NC(=O)CSCC(=O)N(C)Cc2ccc(Cl)c(Cl)c2)c1,63,/,/
Cc1noc(C)c1NC(=O)N(C)C[C@H]1Oc2ccc(NC(=O)CCN3CCOCC3)cc2C(=O)N([C@H](C)CO)C[C@@H]1C,-46*,5,12
COc1cccc(CN(C)C(=O)c2cc(S(=O)(=O)N3CCCCCC3)ccc2OC)c1,51,/,/
NC(N)=N/N=C/c1ccc(OCc2ccccc2Cl)cc1,43,/,/
CN(C)c1ccc(NC(=O)Oc2ccccc2)cc1,48,/,/
FC(F)(F)c1ccc(CN2C[C@@H]3C(c4ccc(Cl)nc4)C4(c5cccnc5)CC3(C4)[C@H]2c2ccccc2)cc1 (stereo partly specified),42,/,/
O=C1C(Cl)=C(NCCN2CCOCC2)C(=O)c2ccccc21,46,/,/
COc1ccc(OC)c(-c2nn(-c3ccccc3)cc2C(=O)NCC(c2ccco2)N2CCCC2)c1 (stereo unspecified),-117*,11,14
CCOC(=O)c1cc(C#N)c(N2CCN(c3ccccn3)CC2)nc1-c1ccccc1,-443*,14,20
CCCCCCCCCn1c2c(c(=N)c3c1CCC3)CCCC2,51,/,/
O=C(OCC(=O)N1CCCCC1)c1n[nH]c(=O)c2ccccc12,-572*,2,7
Nc1c(C(=O)NCc2ccco2)c2nc3ccccc3nc2n1CCc1ccc(F)cc1,78,/,/
N#Cc1cc2ccc(N3CCOCC3)cc2cc1C#N,82,/,/
CCN1CCCC1CNC(=O)c1cc2c(-c3ccc(Cl)cc3)nn(C)c2s1 (stereo unspecified),49,/,/
Cc1cccc(NC(=O)CN2CCN(C(=O)c3oc4c(Cl)cccc4c3C)CC2)c1C,70,/,/
COc1ccc(/C=C/C(=O)NC(=S)Nc2ccc(S(N)(=O)=O)cc2)cc1,-80*,-2,14
CC1=NN(c2ccccc2)C(=O)/C1=C/c1cccs1,90,/,/
CC(C)CCn1c(CN2CCOCC2)nc2c1c(=O)n(C)c(=O)n2C,-44*,9,12
C#CCOCCOCCOCCNc1nc(N2CCN(C(=O)CCCCCCCCCCNC(=O)[C@H](CCCCN)n3cc(C)nn3)CC2)nc(N2CCN(C(=O)CCCCCCCCCCNC(=O)[C@@H]([C@H](C)O)n3cc(C)nn3)CC2)n1,54,/,/
Nc1ccc(N(CCO)CCO)cc1,84,/,/
O=C1C(=C(O)c2ccccc2)C(=O)c2ccccc21,41,/,/
O=[N+]([O-])c1cncc([N+](=O)[O-])c1Nc1cccc(O)c1,-64*,12,18
O=C(NNc1cc(N2CCOCC2)nc(N2CCOCC2)n1)c1ccc(Cl)cc1Cl,47,/,/
COc1ccc(C2=C(CN(C)C)C(c3ccccc3)c3ccccc3O2)cc1 (stereo unspecified),12,/,/
CCCc1ccc2oc(C(=O)NCCc3nc(C(=O)OCC)cs3)c(C)c2c1,41,/,/
SMILES,Apaf1 activ,Rh110 act interf,Apaf-1 act conf2
O=C1CCN2C=Nc3cccc4ccc1c2c34,43,/,/
CC1CCCC(NC(=O)COC(=O)c2ccc([N+](=O)[O-])s2)C1C (stereo unspecified),41,/,/
COC1=C(Nc2ccccc2)C(=O)c2ccccc2C1=O,61,/,/
O=C(OCc1cc(Cl)ccc1OC(F)F)c1ccc([N+](=O)[O-])o1,66,/,/
C#CCOCCOCCOCCNc1nc(N2CCN(C(=O)[C@H](Cc3cc4ccccc4[nH]3)n3cc([C@@H](N)C(C)CC)nn3)CC2)nc(N2CCN(C(=O)[C@H](Cc3cc4ccccc4[nH]3)n3cc([C@@H](N)Cc4ccc(O)cc4)nn3)CC2)n1 (stereo partly specified),60,/,/
O=C(c1ccc(Cl)c(S(=O)(=O)N2CCCCCC2)c1)N1CCCC(C(F)(F)F)C1 (stereo unspecified),60,/,/

# Screening results from PubChem.
